From PubChem
Sampled rows, rich in hits. Any-hit rate of the full collection: about 2%.
MC4R antag cAMP – MC4R antagonists of cAMP signaling, primary screen, cell-based, TR-FRET, antagonist arm of biased-ligand search. 360,000 tested, 0.48% active. Melanocortin receptor 4 (Homo sapiens), P32245. AID 540295, 2011. inhibition, % at 6.5 µM. MC4R-expressing cells, MTII-stimulated cAMP, LANCE TR-FRET;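 active means inhibition above its plate's cutoff, the mean of tested wells on that plate plus 3 SD, cut at about 29% in these data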;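 further: 0% = Melanotan II alone and 100% = Melanotan II plus saturating MCL0020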
Target sequence (P32245 whole entry, looked up): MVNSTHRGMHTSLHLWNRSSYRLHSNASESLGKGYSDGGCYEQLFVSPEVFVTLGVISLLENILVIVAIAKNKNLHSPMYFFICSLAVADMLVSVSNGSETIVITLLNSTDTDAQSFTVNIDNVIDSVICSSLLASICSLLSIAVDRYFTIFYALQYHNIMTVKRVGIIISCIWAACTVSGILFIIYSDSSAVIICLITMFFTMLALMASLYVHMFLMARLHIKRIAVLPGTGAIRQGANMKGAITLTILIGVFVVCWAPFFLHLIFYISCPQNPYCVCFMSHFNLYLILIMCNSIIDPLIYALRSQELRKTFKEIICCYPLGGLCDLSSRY
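System: U2OS-MC4R stable cell line; Technique: Eu-cAMP/anti-cAMP TR-FRET, emission 671 nm; Repeats: single well per compound; Also added: Melanotan II; Dosing: one concentration, 6.5 µM nominal; Schedule: 30-min compound, 1-h challenge, 1-h detection, room temperature.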
CHOP UPR activ – activators of apoptotic CHOP UPR arm, primary screen, cell-based, CHO-CHOP luciferase reporter, luminescence, uHTS; UPR activation; percent of tunicamycin response over DMSO baseline; activation, % at 10 µM; 330,000 tested, 0.34% active; AID 449763, 2010;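 active means at 10 µM dose, activation of 40% or more, normalized to positive control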;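 further: 100% = tunicamycin at 10 µg/mL and 0% = DMSO alone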
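Evaluation: % reporter activation, DMSO baseline versus tunicamycin full activation; System: CHO-CHOP luciferase reporter cell line; Input: 500 cells/well; Incubation: 6 h compound treatment, 37 °C; Measured by: Steady-Glo luciferase luminescence; Dosing: one dose, 10 µM in 0.5% DMSO; Buffer or medium: F12 medium, 10% FBS; Benchmarks: positive tunicamycin 10 µg/mL, negative DMSO alone.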
MC4R barr agon – MC4R agonists recruiting beta-arrestin, primary screen, cell-based, luminescence, agonist arm of biased-ligand search; U2OS MC4R beta-arrestin complementation; percent of melanotan II response, DMSO zero; Melanocortin receptor 4 (Homo sapiens), P32245; AID 540308, 2011; activation, % at 8.9 µM; 360,000 tested, 0.98% active;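 active means activation above a per-plate cutoff, the mean activation of sample wells on that plate plus 3 SD, cut at about 8% in these data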
UPR XBP1 act – activators of adaptive XBP1 UPR arm, primary screen, cell-based, CHO-XBP1 luciferase reporter, luminescence, uHTS; IRE1-XBP1 UPR activation; percent of tunicamycin response, DMSO as zero; activation, % at 20 µM; 330,000 tested, 0.33% active; AID 463104, 2010;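 active means versus positive control, 20 µM dose yields 30% or more activation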;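 further: 100% = tunicamycin at 10 µg/mL and 0% = DMSO only wells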
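Material: CHO-XBP1 cells stably carrying IRE1-XBP1-driven luciferase reporter | Medium: F12 with 10% serum | Compound dosing: 20 µM single concentration, DMSO 1% | Incubation: Overnight seeding at 37 °C, 6 h compound treatment at 37 °C | Detection: Steady-Glo luminescence read | Read-out basis: % activation of reporter signal versus tunicamycin and DMSO controls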
Bfl-1 A1 inh – caspase 3/7 activation in MEF A1-2A-BIM cells, primary screen, A1 inhibitor project, cell-based, luminescence, HTS. Caspase-Glo 3/7 luminescence, 3 h; percent of clofoctol response, vehicle zero. caspase activation, % (no concentration beside the values). 330,000 tested, 0.066% active;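 active means over half of replicate activation scores above 10%, or exactly half above 10 with the replicate mean above 10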
U2OS cAMP counter – nonselective cAMP signaling inhibitors, parental cells, counter-screen for MC4R biased antagonist project, cell-based, TR-FRET, U2OS, forskolin, triplicate; shares compounds with MC4R antag cAMP; LANCE TR-FRET; inhibition, % at 6.5 µM; 1,600 tested, 26% active; AID 602193, 2012;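 active means mean inhibition over triplicates above the low-control well mean plus 3 SD, set per campaign, cut at about 13% in these data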;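 further: signal is single emission at 671 nm which falls as cellular cAMP rises; 0% = forskolin-stimulated wells and 100% = buffer without forskolin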
MC4R cAMP antag – MC4R cAMP antagonists, retest, confirmation, cell-based, TR-FRET. shares compounds with MC4R antag cAMP. MC4R-expressing cells, MTII-stimulated cAMP. inhibition, % at 6.5 µM. 1,600 tested, 27% active. AID 602195, 2012; in the data active means inhibition above about 29%;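 further: 0% = agonist stimulated wells alone and 100% = agonist stimulated wells plus saturating reference antagonist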
Active calls of the source: *; . = no result given.

SMILES	MC4R antag cAMP	CHOP UPR activ	MC4R barr agon	UPR XBP1 act	Bfl-1 A1 inh	U2OS cAMP counter	MC4R cAMP antag
CC1CCCN(c2nc(-c3cccnc3)nc3scc(-c4ccccc4)c23)C1 (centres undefined)	37*	4	0	2	0	0	21
OC(COc1ccccc1)CN1CCOCC1 (centres undefined)	30*	-2	-1	0	1	0	2
C/C(=N\OC(=O)c1ccc(Br)cc1)c1ccccn1	16	4	0	1	0	.	.
CN(C)c1ccc(-n2cccc2/C=C/[N+](=O)[O-])cc1	39*	17	2	1	-1	9	31*
O=C(NCC(c1cccs1)N1CCOCC1)c1cnc(Cl)c(Cl)c1 (centres undefined)	30*	2	-4	-3	0	17*	38*
Cc1nnc(C)n1/N=C/c1ccc(-c2ccccc2Cl)o1	4	3	2	1	0	.	.
CCc1cc(C(=O)Nc2cc(S(=O)(=O)N3CCCCC3)ccc2N2CCN(C)CC2)sc1C	2	.	-2	.	.	.	.
CCS(=O)(=O)c1ncc(Cl)c(C(=O)Nc2ccc(S(=O)(=O)N(C)c3ccccc3)cc2)n1	52*	-11	-5	-11	13*	4	36*
NC(c1csc(Nc2ncccn2)n1)c1ccccc1Cl (centres undefined)	4	.	0	.	.	.	.
O=c1oc2cc(O)c(Cl)cc2c2ccccc12	56*	1	-2	0	0	41*	64*
O=C(Nc1nccs1)c1cnc2sccn2c1=O	0	.	-1	.	.	.	.
C[C@H]1CCCCO[C@@H](CN(C)C(=O)NC2CCCCC2)[C@@H](C)CN([C@@H](C)CO)C(=O)c2cc(NC(=O)Cc3ccccc3)ccc2O1	27	.	1	.	.	.	.
O=C(Nc1ccccc1N1CCCCC1)c1ccc(Cl)c([N+](=O)[O-])c1	41*	4	1	5	2	3	51*
Cc1cc(NS(=O)(=O)c2ccc(NC(=O)c3oc4ccccc4c3C)cc2)no1	29*	0	1	0	1	0	-2
Cc1ccc2c(c1)NC(=O)CC(c1ccccc1)=N2	3	3	-2	0	0	.	.
O=C(/C=C/c1ccco1)NC(=S)Nc1cc(-c2nc3ccccc3s2)ccc1Cl	34*	.	-1	.	0	4	15
Cc1ccc(-n2nc3c(c2NC(=O)c2ccc(S(=O)(=O)N4CCOCC4)cc2)CSC3)c(C)c1	32*	0	1	-2	.	-1	-2
O=C(NCCCO)C(=O)NCc1ccccn1	30*	-2	1	1	1	2	8
O=S(=O)(Nc1cc(Sc2ncn[nH]2)c(O)c2ccccc12)c1ccccc1	53*	3	-2	11	.	10	8
CC1(C(=O)NS(=O)(=O)C2CC2)CCCN(C(=O)Cc2ccc(F)cc2)C1 (centres undefined)	11	.	-2	.	.	.	.
COC(=O)COc1ccc(S(=O)(=O)N2CCN(c3ccccc3F)CC2)cc1	42*	-2	-1	-2	0	14*	33*
CCC(CC)=NNc1ccc(S(N)(=O)=O)cc1[N+](=O)[O-]	-7	0	-3	-5	0	.	.
Cc1ccccc1COc1cccc(/C=N/NC(=O)c2nnn(-c3nonc3N)c2C)c1	32*	8	4	4	1	3	9
Cc1ccc(S(=O)(=O)N2CCCCC2)cc1NC(=O)c1ccc(=O)[nH]c1	-6	.	-2	.	.	.	.
COc1cccc2cc(C(=O)C3=C(O)C(=O)N(Cc4ccco4)C3c3cccnc3)oc12 (centres undefined)	29*	-2	0	1	0	27*	44*
SMILES	MC4R antag cAMP	CHOP UPR activ	MC4R barr agon	UPR XBP1 act	Bfl-1 A1 inh	U2OS cAMP counter	MC4R cAMP antag
CNCc1cc(Br)c(OCC(=O)Nc2ccccc2OC)c(OC)c1	1	1	-1	-2	0	.	.
Cc1ccc(C(=O)Nc2nnc(S(=O)(=O)N3CCC(C)CC3)s2)cc1	5	2	0	1	-1	.	.
O=C(Nc1nnc(SCc2ccc(F)cc2)s1)c1cnccn1	32*	1	0	1	0	-4	-11
CN(CC(=O)NCCc1ccc(F)cc1)Cc1ccc(Br)cc1	18	0	3	-2	-2	.	.
O=C(O)c1ccc2c(c1)SC1=NS(=O)(=O)CCN12	29*	-2	1	-1	0	20*	2
CCOc1ncccc1C(=O)Nc1nc(C(C)(C)C)cs1	34*	2	8.7*	9	-1	1	-2
O=C(COC(=O)c1cc(S(=O)(=O)N2CCCC2)ccc1O)Nc1ccc(S(=O)(=O)N2CCOCC2)cc1	33*	-1	2	0	0	-10	-26
O=C(Oc1cncc(Cl)c1)c1sccc1Cl	33*	6	3	-1	0	-1	-9
NC(=O)C1CCN(C(=O)c2ccc(Cl)c(NC(=O)c3cccs3)c2)CC1	-1	.	-2	.	.	.	.
CC1(C(=O)NCc2ccccc2Br)CCN1Cc1ccc(-c2ccccn2)cc1 (centres undefined)	8	.	3	.	.	.	.
Cc1ccccc1C(NC(=O)C1CCN(Cc2ccc(Oc3ccccc3)cc2)CC1)c1ccsc1 (centres undefined)	7	.	0	.	.	.	.
CCOC(=O)C1=C(c2ccccc2)NC(=O)NC1c1ccc(OC)c(OC)c1 (centres undefined)	33*	0	0	-2	0	-1	-7
Cn1c(=O)c2cc(NC(=O)CCc3ccc4c(c3)OCO4)ccc2n1Cc1ccc(F)cc1	8	.	-2	.	.	.	.
CC1(C)CC(=O)C=C(c2ccc(-c3cnn(Cc4ccccc4)c3)cc2)C1=O	2	.	-2	.	.	.	.
CCC(C)n1c(SCC(=O)NC2CC2)nc2ccccc2c1=O (centres undefined)	-1	.	-1	.	.	.	.
COc1ccc(-c2csc(-n3ncc(-c4ccccn4)c3N)n2)cc1	9	0	0	1	1	.	.
